# Experimental data published in ChEMBL document CHEMBL1130045, “7-Spiroindanyl derivatives of naltrexone and oxymorphone as selective ligands for delta opioid receptors” (J Med Chem, 1997).
# pIC50, pKi: −log10 of the molar value.
# Experiments:
# [1] = organism: Mus musculus; test: Compound was tested for agonistic activity on the electrically stimulated mouse vas deferens (MVD) at 1 uM; format: functional
# [2] = organism: Mus musculus; test: Compound was tested for the antagonist activity on the electrically stimulated mouse vas deferens using DADLE as delta opioid receptor agonist; format: functional
# Summary of the method: (§1)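 Electrically stimulated guinea pig ileum (morphine, μ; ethylketazocine, κ) or mouse vas deferens (DADLE, δ). The test ligand is incubated with the tissue for 15 min, then the agonist curve is run with 100 nM antagonist present. Read-out is the IC50 ratio: agonist IC50 with antagonist divided by the control IC50 in the same preparation. Three or more replicates.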
# [3] = organism: Cavia porcellus; test: Compound was tested for agonistic activity on the electrically stimulated guinea pig ileum (GPI) at 1 uM; format: functional
# [4] = molecular target: Opioid receptors; mu & delta (Homo sapiens) (UniProt P41143+P35372); test: Antagonist selectivity ratio measured as delta IC50 to that of mu receptor IC50 values.; format: functional
# Sequence of Opioid receptors; mu & delta (Homo sapiens) (P35372 whole entry, looked up): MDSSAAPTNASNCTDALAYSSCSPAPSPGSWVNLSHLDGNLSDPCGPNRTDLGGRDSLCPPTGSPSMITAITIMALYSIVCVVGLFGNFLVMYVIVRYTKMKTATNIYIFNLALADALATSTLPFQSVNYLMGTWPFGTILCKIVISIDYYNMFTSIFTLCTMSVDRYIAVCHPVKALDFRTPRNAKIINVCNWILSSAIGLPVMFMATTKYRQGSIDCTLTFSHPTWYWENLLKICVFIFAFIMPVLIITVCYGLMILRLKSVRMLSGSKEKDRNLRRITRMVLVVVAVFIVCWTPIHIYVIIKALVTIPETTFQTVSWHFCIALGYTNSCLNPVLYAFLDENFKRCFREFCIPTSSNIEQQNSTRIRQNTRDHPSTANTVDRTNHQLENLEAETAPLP
# Sequence of Opioid receptors; mu & delta (Homo sapiens) (P41143 whole entry, looked up): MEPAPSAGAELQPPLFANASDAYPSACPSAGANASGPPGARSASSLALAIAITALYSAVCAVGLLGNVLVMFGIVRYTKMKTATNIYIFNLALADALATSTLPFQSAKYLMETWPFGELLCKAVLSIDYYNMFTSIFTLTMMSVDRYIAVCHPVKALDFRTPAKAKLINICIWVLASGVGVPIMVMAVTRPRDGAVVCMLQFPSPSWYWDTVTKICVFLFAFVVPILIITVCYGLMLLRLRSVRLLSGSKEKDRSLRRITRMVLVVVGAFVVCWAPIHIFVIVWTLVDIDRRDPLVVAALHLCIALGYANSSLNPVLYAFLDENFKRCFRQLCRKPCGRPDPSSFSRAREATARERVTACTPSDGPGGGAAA
# Summary of the method: (§2)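 Derived from the tissue antagonism data. The δ IC50 ratio (DADLE, mouse vas deferens) is divided by the μ (morphine) or κ (ethylketazocine) IC50 ratio from guinea pig ileum, each ratio measured at 100 nM antagonist. An IC50 ratio below unity is set to a minimum of 1 in the calculation.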
# [5] = molecular target: Mu-type opioid receptor (Cavia porcellus) (UniProt P97266); test: Antagonist activity against electrically stimulated guinea pig ileum using morphine (M) as mu opioid receptor agonist; format: functional, tissue-based; summary of the method: as §1
# Sequence of Mu-type opioid receptor (Cavia porcellus) (P97266 whole entry): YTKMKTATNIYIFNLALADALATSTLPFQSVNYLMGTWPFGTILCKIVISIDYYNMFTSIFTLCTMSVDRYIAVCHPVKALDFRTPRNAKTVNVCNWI
# [6] = molecular target: Kappa-type opioid receptor (Cavia porcellus) (UniProt P41144); test: Antagonist activity against electrically stimulated guinea pig ileum using ethylketazocine (EK) as kappa opioid receptor agonist; format: functional, tissue-based; summary of the method: as §1
# Sequence of Kappa-type opioid receptor (Cavia porcellus) (P41144 whole entry): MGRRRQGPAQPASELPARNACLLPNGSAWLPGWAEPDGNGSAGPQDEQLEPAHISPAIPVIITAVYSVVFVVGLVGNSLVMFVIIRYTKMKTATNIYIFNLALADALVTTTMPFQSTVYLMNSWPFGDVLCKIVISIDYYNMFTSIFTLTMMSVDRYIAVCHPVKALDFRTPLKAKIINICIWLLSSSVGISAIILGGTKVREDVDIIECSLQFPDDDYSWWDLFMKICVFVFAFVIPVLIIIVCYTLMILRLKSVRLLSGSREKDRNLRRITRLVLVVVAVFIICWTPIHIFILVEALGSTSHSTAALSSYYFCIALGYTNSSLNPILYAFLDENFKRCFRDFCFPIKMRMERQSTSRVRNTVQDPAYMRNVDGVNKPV
# [7] = molecular target: Opioid receptors; mu & kappa (Homo sapiens) (UniProt P41145+P35372); test: Antagonist selectivity ratio measured as delta IC50 to that of mu kappa IC50 values.; format: functional; summary of the method: as §2
# Sequence of Opioid receptors; mu & kappa (Homo sapiens) (P35372 whole entry, looked up): as the sequence (P35372 whole entry, looked up) above
# Sequence of Opioid receptors; mu & kappa (Homo sapiens) (P41145 whole entry, looked up): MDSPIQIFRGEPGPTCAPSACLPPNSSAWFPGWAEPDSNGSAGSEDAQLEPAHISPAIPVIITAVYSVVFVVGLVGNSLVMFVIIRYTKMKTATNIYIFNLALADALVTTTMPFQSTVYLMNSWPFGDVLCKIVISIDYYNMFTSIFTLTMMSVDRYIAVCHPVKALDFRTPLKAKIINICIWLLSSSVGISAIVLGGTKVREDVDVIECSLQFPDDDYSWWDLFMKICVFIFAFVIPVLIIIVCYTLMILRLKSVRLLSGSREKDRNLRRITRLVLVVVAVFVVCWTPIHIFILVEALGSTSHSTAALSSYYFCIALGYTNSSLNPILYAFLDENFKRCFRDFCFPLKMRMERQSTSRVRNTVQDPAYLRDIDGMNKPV
# [8] = molecular target: Kappa-type opioid receptor (Mus musculus) (UniProt P33534); test: Compound was tested for its ability to antagonize the antinociceptive effect of U-69,594 (kappa opioid receptor agonist) in mice; format: functional
# Sequence of Kappa-type opioid receptor (Mus musculus) (P33534 whole entry): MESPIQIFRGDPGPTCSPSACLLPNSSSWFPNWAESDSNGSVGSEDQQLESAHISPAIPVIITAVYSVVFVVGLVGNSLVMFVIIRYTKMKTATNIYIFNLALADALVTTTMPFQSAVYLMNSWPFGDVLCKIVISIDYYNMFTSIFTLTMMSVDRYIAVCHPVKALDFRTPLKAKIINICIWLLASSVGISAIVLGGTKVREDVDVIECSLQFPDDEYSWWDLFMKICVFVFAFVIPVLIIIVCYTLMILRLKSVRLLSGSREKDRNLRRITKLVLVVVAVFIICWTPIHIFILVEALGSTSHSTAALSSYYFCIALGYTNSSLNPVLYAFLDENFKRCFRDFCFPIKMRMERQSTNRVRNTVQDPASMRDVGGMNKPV
# [9] = molecular target: Delta-type opioid receptor (Mus musculus) (UniProt P32300); test: Compound was tested for its ability to antagonize the antinociceptive effect of DSLET (delta-2 opioid receptor agonist) in mice; format: functional
# Sequence of Delta-type opioid receptor (Mus musculus) (P32300 whole entry): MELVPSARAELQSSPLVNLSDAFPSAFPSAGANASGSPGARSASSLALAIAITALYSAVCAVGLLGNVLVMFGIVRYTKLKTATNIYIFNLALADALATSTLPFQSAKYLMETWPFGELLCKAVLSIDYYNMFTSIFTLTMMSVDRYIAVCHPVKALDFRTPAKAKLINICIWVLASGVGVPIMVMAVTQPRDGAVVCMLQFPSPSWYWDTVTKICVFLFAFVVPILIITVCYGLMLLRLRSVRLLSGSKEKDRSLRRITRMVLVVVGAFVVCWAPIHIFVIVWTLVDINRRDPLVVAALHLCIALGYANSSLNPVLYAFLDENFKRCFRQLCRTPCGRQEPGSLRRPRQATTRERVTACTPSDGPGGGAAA
# Summary of the method: (§3)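 Tail-flick antinociception in ICR mice. Antagonist is given icv at 5 or 10 nmol, timed so its 20 min peak effect falls at the centre of the observation period. Agonists are DPDPE and DSLET icv, and morphine sc. Read-out is the agonist ED50 with antagonist divided by the control ED50, with 95% confidence limits.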
# [10] = molecular target: Kappa-type opioid receptor (Mus musculus, UniProt P33534); test: […]; format: functional
# Sequence of Kappa-type opioid receptor (Mus musculus, UniProt P33534) (P33534 whole entry): as the sequence (P33534 whole entry) above
# Summary of the method: (§4)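 Competition binding in ICR mouse brain membranes, using a modified Werling procedure. Radioligands are [3H]naltrindole for δ, [3H]DAMGO for μ and [3H]U69593 for κ. Ki values are derived from the competition curves.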
# [11] = molecular target: Mu-type opioid receptor (Mus musculus, UniProt P42866); test: […]; format: functional; summary of the method: as §4
# Sequence of Mu-type opioid receptor (Mus musculus, UniProt P42866) (P42866 whole entry): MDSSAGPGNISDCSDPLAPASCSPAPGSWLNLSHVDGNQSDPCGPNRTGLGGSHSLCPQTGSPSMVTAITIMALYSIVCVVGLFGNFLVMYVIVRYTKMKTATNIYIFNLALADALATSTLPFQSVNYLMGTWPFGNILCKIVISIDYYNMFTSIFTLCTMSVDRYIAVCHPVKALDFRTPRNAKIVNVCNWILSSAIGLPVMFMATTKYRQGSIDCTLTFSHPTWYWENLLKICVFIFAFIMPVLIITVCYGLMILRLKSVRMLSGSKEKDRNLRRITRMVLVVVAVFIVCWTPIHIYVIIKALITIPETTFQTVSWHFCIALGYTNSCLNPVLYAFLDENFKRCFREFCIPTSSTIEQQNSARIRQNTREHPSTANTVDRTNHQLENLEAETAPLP
# [12] = molecular target: Mu-type opioid receptor (Mus musculus) (UniProt P42866); test: Compound was tested for its ability to antagonize the antinociceptive effect of morphine (mu opioid receptor agonist) in mice; format: functional; summary of the method: as §3
# Sequence of Mu-type opioid receptor (Mus musculus) (P42866 whole entry): as above
# [13] = molecular target: T1, Delta-type opioid receptor (Mus musculus, UniProt P32300); test: The compound tested for […] against [3H]- NT1 (Opioid receptor delta 1) opioid receptor; summary of the method: as §4
# T1 sequence (P32300 whole entry): as the sequence (P32300 whole entry) above
# [14] = molecular target: Delta-type opioid receptor (Mus musculus) (UniProt P32300); test: Compound was tested for its ability to antagonize the antinociceptive effect of DPDPE (delta-1 opioid receptor agonist) in mice; format: functional; summary of the method: as §3
# [15] = molecular target: T1, Delta-type opioid receptor; test: […]; format: functional; summary of the method: as §4
# [16] = molecular target: Mu-type opioid receptor (Homo sapiens, UniProt P35372); test: […]; format: functional
# Sequence of Mu-type opioid receptor (Homo sapiens, UniProt P35372) (P35372 whole entry): as the sequence (P35372 whole entry, looked up) above
# [17] = molecular target: Delta-type opioid receptor (Homo sapiens, UniProt P41143); test: […]; format: functional
# Sequence of Delta-type opioid receptor (Homo sapiens, UniProt P41143) (P41143 whole entry): as the sequence (P41143 whole entry, looked up) above
# [18] = molecular target: Kappa-type opioid receptor (Homo sapiens, UniProt P41145); test: […]; format: functional
# Sequence of Kappa-type opioid receptor (Homo sapiens, UniProt P41145) (P41145 whole entry): as the sequence (P41145 whole entry, looked up) above
# [19] = organism: Mus musculus; test: Compound was tested for agonistic activity on the electrically stimulated mouse vas deferens (MVD); format: functional, organism-based
# [20] = organism: Cavia porcellus; test: Compound was tested for agonistic activity on the electrically stimulated guinea pig ileum (GPI); format: functional, organism-based
smiles,measurement,setting,value
COc1ccc2c(c1)CC1(C2)C[C@@]2(O)C3Cc4ccc(O)c5c4C2(CCN3CC2CC2)C(O5)C1=O (stereo not given in full),Max response,[1],0.6%
same,IC50 ratio,[2],11.8
same,Max response,[3],-52%
same,IC50 ratio,[4],1.7
same,IC50 ratio,[5],6.9
same,IC50 ratio,[6],2.8
same,IC50 ratio,[7],4.2
CN1CCC23c4c5ccc(O)c4OC2C(=O)C2(Cc4cc6ccccc6cc4C2)C[C@@]3(O)C1C5 (stereo not given in full),ED50 ratio,[8],3
same,Max response,[1],57%
same,IC50 ratio,[2],1.1
same,Max response,[3],13.4%
same,IC50 ratio,[4],1
same,ED50 ratio,[9],0.9
same,pKi,[10],< 5.52
same,pKi,[11],6.90
same,IC50 ratio,[5],0.58
same,IC50 ratio,[6],1.2
same,IC50 ratio,[7],1
same,ED50 ratio,[12],2
same,pKi,[13],7.50
same,ED50 ratio,[14],1.5
O=C1C2Oc3c(O)ccc4c3C23CCN(CC2CC2)C(C4)[C@]3(O)CC12Cc1cc3ccccc3cc1C2 (stereo not given in full),ED50 ratio,[8],0.8
same,Max response,[1],4.9%
same,IC50 ratio,[2],48
same,Max response,[3],52%
same,IC50 ratio,[4],14.1
same,ED50 ratio,[9],1.5
same,Ki,[15],Non-competitive inhibition
same,pKi,[10],5.99
same,pKi,[11],8.11
same,IC50 ratio,[5],3.4
same,IC50 ratio,[6],0.24
same,IC50 ratio,[7],48
same,ED50 ratio,[12],0.8
same,ED50 ratio,[14],4.4
O=C1C2Oc3c(O)ccc4c3C23CCN(CC2CC2)C(C4)[C@]3(O)CC12Cc1cccc3cccc(c13)C2 (stereo not given in full),Max response,[1],17.6%
same,IC50 ratio,[2],12.6
same,Max response,[3],11.2%
same,IC50 ratio,[4],12.6
same,IC50 ratio,[5],0.93
same,IC50 ratio,[6],0.78
same,IC50 ratio,[7],12.6
CN1CC[C@]23c4c5ccc(O)c4O[C@H]2C(=O)C2(Cc4ccccc4C2)C[C@@]3(O)[C@H]1C5 [SPIROINDANYLOXYMORPHONE],Max response,[3],55%
same,IC50 ratio,[5],1.2
same,IC50 ratio,[6],0.99
same,pKi,[16],7.84
same,pKi,[17],8.56
same,pKi,[18],< 5.52
same,pIC50,[19],7.64
COc1cccc2c1CC1(C2)C[C@@]2(O)C3Cc4ccc(O)c5c4C2(CCN3CC2CC2)C(O5)C1=O (stereo not given in full),ED50 ratio,[8],3.4
same,Max response,[1],-18%
same,IC50 ratio,[2],85
same,Max response,[3],-4.5%
same,IC50 ratio,[4],13.7
same,ED50 ratio,[9],4.3
same,pKi,[15],10.55
same,pKi,[10],< 5.52
same,pKi,[11],9.36
same,IC50 ratio,[5],6.2
same,IC50 ratio,[6],2.4
same,IC50 ratio,[7],35
same,ED50 ratio,[12],2.5
same,ED50 ratio,[14],5.6
O=C1/C(=C/c2ccccc2)C[C@@]2(O)[C@H]3Cc4ccc(O)c5c4[C@@]2(CCN3CC2CC2)[C@H]1O5,ED50 ratio,[8],1.2
same,ED50 ratio,[9],0.91
same,ED50 ratio,[12],0.8
same,ED50 ratio,[14],7.2
O=C1[C@@H]2Oc3c(O)ccc4c3[C@@]23CCN(CC2CC2)[C@H](C4)[C@]3(O)CC12Cc1ccccc1C2,Max response,[1],-8%
same,IC50 ratio,[2],130
same,Max response,[3],16%
same,pKi,[16],8.82
same,pKi,[17],9.60
same,pKi,[18],< 5.52
O=C1C2Oc3c(O)ccc4c3C23CCN(CC2CC2)C(C4)[C@]3(O)CC12Cc1ccc3ccccc3c1C2 (stereo not given in full),Max response,[1],14%
same,IC50 ratio,[2],25
same,Max response,[3],13.9%
same,IC50 ratio,[4],25
same,IC50 ratio,[5],1
same,IC50 ratio,[6],1.7
same,IC50 ratio,[7],14.7
COc1cccc2c1CC1(C2)C[C@@]2(O)C3Cc4ccc(O)c5c4C2(CCN3C)C(O5)C1=O (stereo not given in full),pIC50,[20],6.83
same,pKi,[15],8.26
same,pKi,[10],< 5.52
same,pKi,[11],8.03
same,pIC50,[19],7.57
